In the library only some 2.5% were active in any assay of this set; here they are far more common.
SENP6 inh: SENP6 protease inhibition. Q9GZR1. Recombinant SENP6 catalytic domain, aminoluciferin luminescence. inhibition, % at 10 µM. 330,000 compounds, 1.8% hits. AID 2599;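 active = inhibition above about 50% at the single tested dose, limit read from the data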
SENP1 FRET inh: blocks the human SENP1 SUMO protease catalytic domain; Q9P0U3; 360,000 compounds, 0.21% hits; recombinant SENP1 catalytic domain, CyPet-SUMO1-YPet FRET cleavage; AID 624204; inhibition, % at 10 µM;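 active = inhibition at least 30% at 10 µM, raw YFP signal under a set limit, fluorescence ratio 0.5 to 1.5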
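System: Recombinant human SENP1 catalytic domain, His6-tagged | Incubation: Enzyme reaction for 50 min at room temperature, dark | Medium: Tris pH 8 with BME, BSA, NP40 and catalase | Also added: 25 nM SUMO1 FRET substrate | Compound: 10 µM single point, 0.5% DMSO | Measured by: FRET fluorescence in CFP and YFP emission channels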
SENP7 inh: inhibitors of human SENP7 protease; 330,000 compounds, 1.5% hits; recombinant SENP7, Z-RLRGG-aminoluciferin luminescence, 40 min; AID 434973; inhibition, % at 5 µM;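 active = inhibition above about 50% at the single test dose, limit read from the data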
Target sequence (Q9BQF6 706-1050 limits assumed): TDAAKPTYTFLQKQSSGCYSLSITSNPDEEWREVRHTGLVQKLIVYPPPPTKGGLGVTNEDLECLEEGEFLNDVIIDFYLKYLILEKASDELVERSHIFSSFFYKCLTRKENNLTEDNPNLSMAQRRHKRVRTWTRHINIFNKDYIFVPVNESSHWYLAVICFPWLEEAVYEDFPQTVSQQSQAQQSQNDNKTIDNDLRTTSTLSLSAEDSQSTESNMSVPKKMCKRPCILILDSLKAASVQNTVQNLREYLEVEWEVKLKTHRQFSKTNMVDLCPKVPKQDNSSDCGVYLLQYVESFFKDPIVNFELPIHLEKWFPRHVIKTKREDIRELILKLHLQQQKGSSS
SENP8 block-1: inhibitors of human SENP8 protease. Q96LD8. 330,000 compounds, 1.2% hits. purified SENP8, Z-RLRGG-aminoluciferin cleavage, luminescence. inhibition, % at 10 µM; in the data active = inhibition above about 50%
Target sequence (Q96LD8 whole entry, looked up): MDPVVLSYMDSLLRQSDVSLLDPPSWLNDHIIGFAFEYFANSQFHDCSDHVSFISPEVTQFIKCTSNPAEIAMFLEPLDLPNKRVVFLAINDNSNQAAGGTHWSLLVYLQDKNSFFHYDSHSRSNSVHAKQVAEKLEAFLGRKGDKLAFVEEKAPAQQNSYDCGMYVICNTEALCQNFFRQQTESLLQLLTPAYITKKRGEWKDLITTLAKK
SENP8 block-2: SENP8 (human) protease inhibition; Q96LD8; recombinant SENP8, Nedd8 substrate fluorescence; inhibition, % at 20 µM; 360,000 compounds, 0.64% hits; AID 602440; in the data active = inhibition mostly above about 40%, no sharp cut-off; inactive = mostly below about 27%
Numbers stand for hits; – = inactive; · = not tested or not shown.

SMILES	SENP6 inh	SENP1 FRET inh	SENP7 inh	SENP8 block-1	SENP8 block-2
O=C1/C(=C/c2ccc(Br)cc2)Oc2cc(O)ccc21	56	–	–	53	–
Oc1ccc(/C=N/N2CCCCC2)cc1O	–	–	–	–	45
CCCc1cc(C(=O)N2CCCC(Nc3ccc(C)c(C)c3)C2)n(C)n1 (stereo not given)	–	–	–	–	–
O=[N+]([O-])c1ccc2nc(-c3ccc(Cl)cc3)n(OCc3ccccc3)c2c1	75	–	60	–	–
Cc1ccc(NC(=O)Nc2ccc3c(c2)CCC3)cc1	–	–	–	–	–
Cc1ccc(-c2nnc(SCC(=O)N/N=C/c3c(C)nn(-c4ccccc4)c3C)n2-c2ccccc2)cc1	–	–	–	–	–
CC1CCN(C(=O)CCc2nnc(-c3ccccc3)o2)CC1	–	–	–	–	–
CC1(C)CC2(CCO1)OC(=O)CC2C(=O)Nc1ccc(Br)cc1 (stereo not given)	–	–	–	–	–
CCn1c2ccccc2c2cc(NC(=O)N3CCOCC3)ccc21	–	32	–	–	–
CN(C)c1ccc(C=C2SC(=S)N(Cc3ccco3)C2=O)cc1	·	–	·	·	48
Cc1ccc(C(=O)N2C(=O)c3cccc(N)c3C2=O)o1	82	–	–	–	–
Cc1sc(NC(=O)c2cccs2)nc1-c1ccccc1	–	–	–	–	–
CCOC(=O)c1sc(=NC(=O)c2ccccc2Br)n(C)c1C	–	–	–	–	–
Cc1cc(N=Nc2ccccc2C(=O)O)c(C)c(C)c1O	–	33	–	–	–
CC(=O)Nc1ccc(S(=O)(=O)N(C)CC(=O)OCC(=O)N2CCCC2=O)cc1	–	–	–	–	–
O=C(/C=C/c1ccccc1Cl)c1cccnc1	–	–	–	–	–
COc1ccc([C@H]2CC(=O)C[C@@H](CCn3nnc4ccccc43)O2)cc1	·	–	·	·	–
CCc1ccc2c(c1)C(=O)c1ccccc1C2=O	78	–	83	79	–
Cc1ccc(S(=O)(=O)Cn2nnnc2C(C(C)C)N2CCc3ccccc3C2)cc1 (stereo not given)	–	–	–	–	64
O=C1C(Cl)=C(NCCCN2CCOCC2)C(=O)c2ccccc21	·	–	·	·	64
C#CCn1cc(C=C2C(=O)c3ccccc3C2=O)c2ccccc21	·	–	·	·	38
O=C(O)C(S)C(S)C(=O)O (stereo not given)	·	–	·	·	49
COc1ccc(NC(=O)CNc2cc(S(=O)(=O)N3CCOCC3)ccc2NCC2CCCO2)cc1 (stereo not given)	–	–	–	–	–
Cc1ccc2nsnc2c1NC(=O)c1ccc([N+](=O)[O-])cc1	–	–	–	–	–
COc1ccc(/C=C/C(=O)Nc2ccccc2C(=O)O)cc1OC	72	–	–	63	–
SMILES	SENP6 inh	SENP1 FRET inh	SENP7 inh	SENP8 block-1	SENP8 block-2
CCC(CC)C(=O)N(C)c1c(C)nc2c(OCCOc3ccccc3)cccn12	·	–	·	·	–
CN(C)c1nc(N)nc(CSc2nnnn2-c2ccc(Cl)cc2)n1	·	–	·	·	–
O=C(Nc1nsc(-c2ccccc2)n1)c1cccs1	64	–	62	–	–
Cc1nn(C)cc1C1C2=C(CC(C)(C)CC2=O)OC2=C1C(=O)CC(C)(C)C2	–	–	–	–	–
C/C(=N\Nc1cccc2cccnc12)c1ccccn1	72	–	92	89	–
O=C(N=Nc1c(O)[nH]c2ccccc12)c1ccc2c(c1)OCO2	66	–	91	–	–
CCOC(=O)C1(Cc2ccccc2C(F)(F)F)CCN(C2CCN(C(C)C)CC2)CC1	–	–	–	–	–
COc1c(OC(C)=O)c(=O)n2c3ccccc3c3ccnc1c32	–	69	–	–	–
N#CC(C#N)=NNc1ccc(S(=O)(=O)N2CCCC2)cc1	–	–	–	–	47
Cc1ccc(OCc2ccc(C(=O)O)o2)c([N+](=O)[O-])c1	77	–	59	72	–
O=C1C(Cl)=C(NCCN2CCOCC2)C(=O)c2ccccc21	–	–	–	–	59
Cn1cccc1C(=O)c1ccc(Cl)cc1Cl	–	–	–	–	–
c1ccc(-c2ccc3cnccc3n2)cc1	·	–	·	·	–
COc1cc(N)c(C(=O)c2nccc3cc(OC)c(OC)cc23)cc1OC	–	–	–	–	–
Cn1c(O)c(/C=N/NC(=O)c2cc3ccccc3cc2O)c2ccccc21	97	–	–	93	–
Cc1nc(Nc2ccc(Cl)c(Cl)c2)sc1C(/C=C/c1ccc2c(c1)OCO2)=NNc1ccc([N+](=O)[O-])cc1[N+](=O)[O-]	·	–	·	·	–
CCCCn1nc(C(=O)Nc2ccc(-n3cnnn3)cc2)c2ccccc2c1=O	–	–	–	–	–
C/C(=N/NC(=O)c1ccncc1)c1ccccc1	–	–	–	–	–
COc1ccc(NC(=S)NC(NC(=O)CCl)C(Cl)(Cl)Cl)c([N+](=O)[O-])c1 (stereo not given)	–	–	–	–	52
CCCC(=O)NC(c1cccs1)c1cc([N+](=O)[O-])c2cccnc2c1O (stereo not given)	·	–	·	·	52
N#C/C(=N\Nc1ccc(S(=O)(=O)N2CCc3ccccc32)cc1)C(N)=S	–	–	–	–	41
O=C(Nc1ccccc1C(=O)O)/C(=C/c1ccc([N+](=O)[O-])cc1)NC(=O)c1ccc(Br)o1	–	–	–	–	–
COc1ccc([C@@H]2C[C@H]3CN(c4ccccc4)C(=O)[C@]34CCCN24)c(OC)c1OC	–	–	–	–	–
N#C/C(=N\Nc1cccc(C(F)(F)F)c1)C(=O)c1ccsc1	88	–	–	64	–
COc1cc(CCNC2=CC(=O)c3ncccc3C2=O)ccc1O	·	–	·	·	97
SMILES	SENP6 inh	SENP1 FRET inh	SENP7 inh	SENP8 block-1	SENP8 block-2
Cc1c(NC(=O)c2ccc(-c3ccccc3)cc2)cccc1C(=O)O	99	–	96	93	–
CCCCC1Cc2[nH]c(=S)[nH]c(=O)c2C(c2cccc3ccccc23)O1 (stereo not given)	·	–	·	·	–
Cc1nc2ccccn2c1C(=O)NN=C1C2CC3CC(C2)CC1C3	–	–	–	–	–
Cc1ccccc1C=O	–	–	–	–	–
Cc1c(N)cccc1[N+](=O)[O-]	–	–	–	–	–
Cc1cnc(Nc2nc3ccccc3o2)nc1C(=O)Nc1cccc(C(F)(F)F)c1	–	–	–	–	–
CCCC[n+]1ccn(C2=C([O-])c3ccccc3C(=O)/C2=N\S(=O)(=O)c2ccc(Br)cc2)c1	–	–	–	–	74
O=C(CCCOc1ccc(Cl)cc1Cl)NCCc1ccccn1	–	–	–	–	–
Cc1nn(-c2ccccn2)c2c1C(=O)C(Br)CC2 (stereo not given)	·	–	·	·	66
O=C(Nc1ccc(NC(=O)c2cccc([N+](=O)[O-])c2)cc1)c1cccc([N+](=O)[O-])c1	–	–	–	–	–
O=C(O)c1ccc(N=Nc2c(O)[nH]c3ccc(Br)cc23)cc1	57	–	62	69	–
CN1CCN(c2ccc(-c3ccc4ccccc4n3)cc2)CC1	·	–	·	·	–
O=C1CSC2=NCN(c3ccc4c(c3)OCO4)CN12	–	–	–	–	–
CCOC(=O)c1nn(-c2ccccc2C)c(=O)c(C#N)c1C	–	–	–	–	–
CCc1c(O)nc2sc3ccccc3n2c1=O	–	–	–	–	40
